Measured values of several laboratories.
Lines come from different studies, so protocols differ.
Target: Cytochrome P450 2C9 (CYP2C9, Homo sapiens, UniProt P11712)
Observed: enzyme activity
Action: inhibitor

SMILES | assay | test system | conditions | measurement | result
NC(=O)C1CCCN1C(=O)Cc1ccc(N(CCCO)Cc2cnc3nc(N)nc(N)c3n2)cc1 (stereo not shown) | luciferase | – | 10 µM | inhibition | -3.91%
O=C(Nc1c2c(cc3c1CCC3)CCC2)NS(=O)(=O)/C=C/c1nccs1 | – | human, liver microsomes | 2 µM, pH 7.4 | inhibition | 21.4%
CC(=O)N1CCN(c2ccc(OCC3COC(Cn4ccnc4)(c4ccc(Cl)cc4Cl)O3)cc2)CC1 (stereo not shown) | – | human, liver microsomes | 1 µM | inhibition | 24%
CCc1cc(/C(C)=N/OCc2ccc(C3CCCCC3)c(C(F)(F)F)c2)ccc1CN1CC(C(=O)O)C1 | – | human, liver microsomes | 200 µM, 20 min | inhibition | 43.2%
Cc1cccc(F)c1N1CCC(N2Cc3cn(CC(C)(F)F)nc3N(Cc3ccccc3C(F)(F)F)C2=O)CC1 | – | human, liver microsomes | – | IC50 | > 10 µM
O=C(NS(=O)(=O)c1ccc(Br)s1)c1ccc(Cl)cc1Cl | – | human, liver microsomes | – | Ki | 0.1 µM
CC1(CO)C(O[C@@H]2O[C@H](C(=O)O)[C@@H](O)[C@H](O)[C@H]2O)CC[C@@]2(C)C1CC[C@]1(C)C2CC=C2[C@H]3CC(C)(C)[C@H](O)[C@@H](O)[C@]3(CO)[C@H](O)C[C@]21C (stereo partly shown) | mass spectrometry | human, liver microsomes | – | IC50 | > 90 µg/mL
CC(=O)c1cccc(OCc2cc(C(=O)N(C)[C@@H](C)c3ccccn3)no2)c1 | – | human, liver microsomes | – | IC50 | 6.3 µM
C=C[C@H]1C[N@@]2CC[C@H]1C[C@@H]2[C@@H](O)c1ccnc2ccc(OC)cc12 | – | human, liver microsomes | 10 µM | inhibition | 15%
COC(=O)C1CCN(C(=O)c2cccc(NCc3cnc4nc(N)nc(N)c4n3)c2)CC1 | luciferase | – | 10 µM | inhibition | -4.69%
C=CC(=O)Nc1cc(Nc2nccc(Nc3cc(Cl)c(F)cc3C(C)(C)O)n2)c(OC)cc1N1CC[C@@H](N(C)C)C1 | – | human, liver microsomes | 10 µM | inhibition | < 20%
NC(=O)C1CCN(C(=O)Cc2ccc(N(CCCO)Cc3cnc4nc(N)nc(N)c4n3)cc2)CC1 | luciferase | – | 10 µM | inhibition | -7.8%
O=C(N[C@H](Cc1c[nH]c2ccccc12)C(=O)Nc1ccncc1)c1ccc(-c2cc(F)ccc2F)cc1F | – | human, liver microsomes | 1 µM | inhibition | 92%
